Reference: article PMC5625158 (Pharmacology Research & Perspectives, 2017)

Key:
[1] = system: obese ZSF1 rats; assay: Renal function in obese ZSF1 rat diabetic nephropathy model; type: in vivo; conditions: for Urinary protein/creatinine ratio (UPCR): 28 weeks
[2] = system: obese ZSF1 rats; assay: Kidney histology in ZSF1 rats; type: in vivo, rat
Method in brief: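 At study end, both kidneys were formalin-fixed, paraffin-embedded and stained with H&E, PAS and Masson's trichrome for light microscopy. Tubular, interstitial, vascular and glomerular changes were graded 0–5 (normal to severe). Collagen deposition was graded 0–5 by blue-stained area size and intensity. Group sizes were n = 8 lean and n = 12 per obese group, with 28 weeks of diet dosing.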

[3] = system: α1β1, α2β1, α3β1, α4β1, α6β1, α9β1, α10β1, α11β1, and αIIbβ3 integrins; assay: Thermal shift assay; type: binding, Human; conditions: Twenty μM MK‐0429
Method in brief: (§1)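 Differential scanning fluorimetry was run on a real-time PCR instrument. Recombinant integrins (the α1β1–αIIbβ3 panel was recombinant human) were reconstituted in assay buffer with Sypro orange, and test compound was added at 20 µM. ΔTm was calculated against a DMSO control. Runs were in triplicate across three independent experiments.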

[4] = system: αvβx integrins; assay: Thermal shift assay, αvβx integrins; type: binding; conditions: Fig. S1B
Method in brief: as §1

[5] = system: human podocytes; assay: Podocyte cell viability; type: cell-based; conditions: 48 h treatment, unpublished data
[6] = system: Human primary kidney fibroblasts (HPKF); assay: Kidney fibroblast fibrosis assay; type: cell-based
Method in brief: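 Primary human kidney fibroblasts were grown on collagen I-coated plates at 37°C in 5% CO2 and serum-starved overnight. They were then given various concentrations of test compound for 24 h. In TGF-β arms, compound was added 1 h before recombinant human TGF-β1 (5 ng/mL final, 24 h). Marker mRNA was measured by RNA extraction, reverse transcription and real-time PCR.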

[7] = Body weight, food and water intake in ZSF1 rats; type: in vivo, rat; conditions: data not shown
Method in brief: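 Male obese ZSF1 rats received the test compound in a medicated chow diet from 16 weeks of age for 28 weeks. Before each collection they were acclimated for at least 3 days to single housing in metabolic cages. Body weight and food and water consumption were recorded at every urine and blood collection, at weeks −2, 1, 2, 4, 6, 8, 12, 16, 21, 24 and 28.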

[8] = system: obese ZSF1 rats; assay: Kidney collagen I and III protein by immunohistochemistry in ZSF1 rats; type: in vivo, rat; conditions: 400 mg/kg/day, versus obese vehicle
Method in brief: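 Kidneys were taken at study end, formalin-fixed and paraffin-embedded, then deparaffinized and rehydrated. Sections were stained with rabbit polyclonal anti-collagen I (2 ug/mL) or anti-collagen III (3 ug/mL), developed with an HRP-polymer kit and counterstained with hematoxylin. Whole slides were scanned at 20x, and positive stain area was quantified by a colour-deconvolution algorithm. Dosing was in diet for 28 weeks.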

[9] = system: obese ZSF1 rats; assay: Kidney fibrosis marker gene expression by RT-PCR in ZSF1 rats; type: in vivo, rat; conditions: dose not given
Method in brief: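 Kidney cortex was snap-frozen, homogenized in TRIzol and column-purified for RNA. A 2 µg RNA sample was reverse-transcribed, and rat TaqMan probes were used for qPCR. Ct values were normalized to the geomean of POLR2A and B2M and quantified by the 2^-ΔΔCT method relative to the obese vehicle group. Treatment was in diet for 28 weeks (n = 12 per obese group).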

[10] = system: platelet aggregation; conditions: ref Hutchinson et al. 2003; cited from earlier work
[11] = biological target: αvβ3 (Homo sapiens, UniProt P05106+P06756); conditions: ref Hutchinson et al. 2003; cited from earlier work
Sequence of αvβ3 (P06756 31-992 limits assumed): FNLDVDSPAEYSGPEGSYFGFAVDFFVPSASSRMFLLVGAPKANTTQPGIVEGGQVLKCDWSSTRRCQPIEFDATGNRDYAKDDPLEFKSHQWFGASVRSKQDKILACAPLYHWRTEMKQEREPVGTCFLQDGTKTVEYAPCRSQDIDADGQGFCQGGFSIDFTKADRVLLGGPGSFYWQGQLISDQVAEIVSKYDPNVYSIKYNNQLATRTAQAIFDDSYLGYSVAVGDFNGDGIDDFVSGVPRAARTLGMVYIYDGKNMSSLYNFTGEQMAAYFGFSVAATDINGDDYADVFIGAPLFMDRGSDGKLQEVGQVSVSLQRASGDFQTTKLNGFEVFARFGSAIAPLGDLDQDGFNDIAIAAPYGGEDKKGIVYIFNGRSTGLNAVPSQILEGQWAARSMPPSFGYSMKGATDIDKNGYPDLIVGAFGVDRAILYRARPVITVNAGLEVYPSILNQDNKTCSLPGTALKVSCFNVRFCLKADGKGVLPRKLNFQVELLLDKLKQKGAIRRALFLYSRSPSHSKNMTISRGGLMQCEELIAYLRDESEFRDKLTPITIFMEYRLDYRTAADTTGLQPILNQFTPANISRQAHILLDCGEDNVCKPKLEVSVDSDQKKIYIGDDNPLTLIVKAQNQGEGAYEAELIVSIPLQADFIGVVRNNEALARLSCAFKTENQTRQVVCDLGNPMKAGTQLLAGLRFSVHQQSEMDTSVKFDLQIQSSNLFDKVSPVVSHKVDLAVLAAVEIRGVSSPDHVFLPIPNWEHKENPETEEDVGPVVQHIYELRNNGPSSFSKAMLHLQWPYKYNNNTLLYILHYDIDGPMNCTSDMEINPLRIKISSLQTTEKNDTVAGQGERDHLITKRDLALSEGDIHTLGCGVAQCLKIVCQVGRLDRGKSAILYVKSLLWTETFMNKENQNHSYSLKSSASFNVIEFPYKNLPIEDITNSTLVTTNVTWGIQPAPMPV
Sequence of αvβ3 (P05106 27-718 limits assumed): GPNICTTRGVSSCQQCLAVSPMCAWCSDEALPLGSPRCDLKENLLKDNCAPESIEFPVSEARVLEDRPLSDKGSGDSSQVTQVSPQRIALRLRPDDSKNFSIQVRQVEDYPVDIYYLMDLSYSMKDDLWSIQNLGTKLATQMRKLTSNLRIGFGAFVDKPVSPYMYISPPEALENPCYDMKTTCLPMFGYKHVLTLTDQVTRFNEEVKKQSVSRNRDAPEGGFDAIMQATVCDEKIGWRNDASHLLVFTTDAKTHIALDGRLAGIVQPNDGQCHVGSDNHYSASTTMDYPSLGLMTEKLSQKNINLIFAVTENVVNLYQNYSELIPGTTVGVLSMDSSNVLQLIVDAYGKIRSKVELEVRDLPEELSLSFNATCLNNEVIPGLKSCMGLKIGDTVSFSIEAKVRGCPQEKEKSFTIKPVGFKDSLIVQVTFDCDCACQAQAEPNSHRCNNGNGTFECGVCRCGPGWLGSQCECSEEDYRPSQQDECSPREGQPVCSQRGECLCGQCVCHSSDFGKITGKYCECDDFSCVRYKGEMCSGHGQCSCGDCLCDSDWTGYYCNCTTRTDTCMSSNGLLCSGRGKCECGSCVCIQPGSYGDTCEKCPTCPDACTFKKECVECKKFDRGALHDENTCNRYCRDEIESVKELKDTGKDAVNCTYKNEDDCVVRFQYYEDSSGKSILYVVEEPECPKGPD

[12] = system: osteoplastic bone resorption; conditions: ref Hutchinson et al. 2003; cited from earlier work
[13] = system: postmenopausal women with osteoporosis; conditions: cited from earlier work
[14] = system: men with hormone‐refractory prostate cancer and bone metastases; conditions: ref Rosenthal et al. 2010; cited from earlier work
[15] = system: liver and lung fibrosis; conditions: ref Henderson et al. 2013; cited from earlier work

CCOC(=O)[C@H](CCc1ccccc1)N[C@@H](C)C(=O)N1CCC[C@H]1C(=O)O [Enalapril, enalapril]
Urinary protein/creatinine ratio (UPCR) ([1]; 10 mg/kg/day in diet): significantly decreased | Glomerular filtration rate (GFR) ([1]; enalapril 10 mg/kg/day in diet): improvement | Kidney fibrosis score (Masson's trichrome) ([2]; 10 mg/kg/day, 28 weeks, versus obese vehicle): significantly decreased

COc1ccc([C@H](CC(=O)O)N2CCN(CCCc3ccc4c(n3)NCCC4)C2=O)cn1 [MK‐0429]
Binding to other integrins (thermal shift assay) [3]: does not bind and No | Shift of melting temperatures of αvβx integrins [4]: dramatic shift | Effect on cell viability [5]: without affecting cell viability | Expression of Collagen type I alpha‐1 chain (Col IA1) ([6]; HPKF ± TGF‐β): partially inhibited | Expression of connective tissue growth factor (CTGF) ([6]; HPKF ± TGF‐β): strongly suppressed | Expression of α‐smooth muscle actin (αSMA) ([6]; HPKF ± TGF‐β): partially inhibited | IC50 ([6]; read-out: Inhibition of PAI‐1 gene expression IC50, HPKF, absence of TGF‐β, 24 h): 0.0565 µM | Urinary protein/creatinine ratio (UPCR) ([1]; 400 mg/kg/day in diet): significantly later onset in its effects to reduce | Body weight [7]: no significant effects | Food intake [7]: no significant effects | Water intake [7]: no significant effects | Glomerular injury score ([2]; 0–5 scale, data not shown): no significant effect | Tubular injury score ([2]; 0–5 scale, data not shown): no significant effect | Decrease of Type I collagen positive stain (% of area), kidney IHC [8]: significantly decreased | Decrease of Type III collagen positive stain (% of area), kidney IHC [8]: significantly decreased | αSMA mRNA expression, kidney [9]: significantly decreased | Activity in platelet aggregation assay [10]: inactive | αvβ3 ligand binding [11]: inhibits | Osteoplastic bone resorption [12]: inhibits | Bone mineral density at spine and hip (multiple endpoints) ([13]; phase II, postmenopausal women with osteoporosis, ref Murphy et al. 2005): improvement | Tolerability in Phase II trials ([13]; ref Hutchinson et al. 2003, Coleman et al. 2004, Murphy et al. 2005, Rosenthal et al. 2010): well tolerated | Bone turnover [14]: significantly reduced

CC(C)(C)c1cc(Br)cc([C@H](CC(=O)O)NC(=O)CNC(=O)c2cc(O)cc(NC3=NCC(O)CN3)c2)c1 (some centres unmarked) [CWHM12]
Liver and lung fibrosis [15]: attenuated
